Source: ChEMBL document CHEMBL1142526, “Synthesis of new pyrazolo[5,1-c][1,2,4] benzotriazines, pyrazolo[5,1-c]pyrido[4,3-e][1,2,4] triazines and their open analogues as cytotoxic agents in normoxic and hypoxic conditions” (Bioorg Med Chem, 2008)
Active and inactive are the calls of the source. The rule behind the calls is not given here.

How the values were obtained:
HCT-8 [1] = test: Cytotoxicity against human HCT8 cells after 72 hrs by SRB assay; format: functional, cell-based; details: HCT-8, 72 h
How it was run: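 SRB assay on HCT-8 cells seeded at 5000/well and allowed 24 h adherence at 37 °C in 5% CO2, then given 72 h continuous exposure across a 10–100 concentration range, eight wells per condition. Maximum final DMSO was 0.1%. Fixed cells were stained with 0.4% SRB in 1% acetic acid, solubilised in 10 mM Tris and read at 540 nm. IC50 is the concentration giving a 50% reduction in net protein increase versus control.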

HCT-8 [2] = test: Cytotoxicity against human HCT8 cells at 100 uM after 72 hrs by SRB assay; format: functional; details: HCT-8, 72 h
How it was run: (§1)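 Single-concentration growth inhibition of HCT-8 cells: seeded at 5000/well with 24 h adherence at 37 °C in 5% CO2, then 72 h continuous drug exposure, eight replicate wells. Maximum final DMSO was 0.1%, with DMSO and MMC controls. Protein was stained with 0.4% SRB in 1% acetic acid, solubilised in 10 mM Tris and absorbance read at 540 nm.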

HCT-8 [3] = test: Cytotoxicity against human HCT8 cells at 10 uM after 72 hrs by SRB assay; format: functional; details: HCT-8, 72 h; how it was run: as §1
HCT-8 [4] = test: Induction of ROS production in human HCT8 cells under hypoxic condition by flow cytometric method relative to untreated control; format: functional, cell-based
How it was run: (§2)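 Dichlorofluorescein method. HCT-8 cells in D-MEM high glucose with 10% FCS, 1–2 × 10^6 per 25 cm² flask, adhered overnight, then given 10 µM under normoxia or hypoxia. DCFH-DA loaded 20 min at 37 °C. Cells harvested with Puck's EDTA, fluorescence read by flow cytometry with 535 nm filter. Expressed as % over DMSO-treated basal; mean ± SEM of at least three experiments.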

HCT-8 [5] = test: Cell cycle arrest in human HCT8 cells in normoxic condition assessed as accumulation at S phase at 10 uM after 48 hrs of drug washout by flow cytometry; format: functional
How it was run: (§3)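 HCT-8 cells in D-MEM high glucose with 10% FCS, plated at 1–2 × 10^6 per 25 cm² flask and left to adhere overnight. Exposed to 10 µM for 24 h, normoxia or hypoxia (0.1% O₂, 95% N₂/5% CO₂), then washed out and reoxygenated 48 h. Floating plus EDTA-harvested cells fixed in 70% ethanol, stained with PI (50 µg/ml) plus RNase A, phase fractions read by flow cytometry.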

HCT-8 [6] = test: Induction of ROS production in human HCT8 cells under normoxic condition by flow cytometric method relative to untreated control; format: functional, cell-based; how it was run: as §2
HCT-8 [7] = test: Effect on cell cycle arrest in human HCT8 cells in normoxic condition assessed as DNA fragmentation at 10 uM after 24 hrs by flow cytometry; format: functional
How it was run: (§4)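 HCT-8 cells in D-MEM high glucose with 10% FCS were seeded at 1–2 × 10^6 per 25 cm² flask, left to adhere overnight, then exposed to drug for 24 h under normoxia or hypoxia. Drug was washed out and cells reoxygenated for 48 h. Floating and adherent cells were pooled, fixed in 70% ice-cold ethanol and stained with PI (50 µg/ml) plus RNase A (5 U/ml) for 30 min. Phases and the sub-G1 hypodiploid fraction (DNA fragmentation) were read by flow cytometry.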

HCT-8 [8] = test: Cell cycle arrest in human HCT8 cells in hypoxic condition assessed as accumulation at G0/G1 phase at 10 uM after 48 hrs of drug washout by flow cytometry; format: functional; how it was run: as §3
HCT-8 [9] = test: Cell cycle arrest in human HCT8 cells in hypoxic condition assessed as accumulation at G2/M phase at 10 uM after 24 hrs by flow cytometry; format: functional; how it was run: as §4
HCT-8 [10] = test: Cell cycle arrest in human HCT8 cells in normoxic condition assessed as accumulation at G2/M phase at 10 uM after 48 hrs of drug washout by flow cytometry; format: functional; how it was run: as §3
HCT-8 [11] = test: Effect on cell cycle arrest in human HCT8 cells in normoxic condition assessed as DNA fragmentation at 10 uM after 48 hrs of drug washout by flow cytometry; format: functional; how it was run: as §4
HCT-8 [12] = test: Effect on cell cycle arrest in human HCT8 cells in hypoxic condition assessed as DNA fragmentation at 10 uM after 48 hrs of drug washout by flow cytometry; format: functional; how it was run: as §4
HCT-8 [13] = test: Effect on cell cycle arrest in human HCT8 cells in hypoxic condition assessed as DNA fragmentation at 10 uM after 24 hrs by flow cytometry; format: functional; how it was run: as §4
HCT-8 [14] = test: Cell cycle arrest in human HCT8 cells in hypoxic condition assessed as accumulation at G0/G1 phase at 10 uM after 24 hrs of drug washout by flow cytometry; format: functional; how it was run: as §4
HCT-8 [15] = test: Cell cycle arrest in human HCT8 cells in hypoxic condition assessed as accumulation at G2/M phase at 10 uM after 24 hrs of drug washout by flow cytometry; format: functional; how it was run: as §4
HCT-8 [16] = test: Cell cycle arrest in human HCT8 cells in hypoxic condition assessed as accumulation at G2/M phase at 10 uM after 48 hrs of drug washout by flow cytometry; format: functional; how it was run: as §3
HCT-8 [17] = test: Cell cycle arrest in human HCT8 cells in normoxic condition assessed as accumulation at G0/G1 phase at 10 uM after 48 hrs of drug washout by flow cytometry; format: functional; how it was run: as §3
HCT-8 [18] = test: Cell cycle arrest in human HCT8 cells in normoxic condition assessed as accumulation at G2/M phase at 10 uM after 24 hrs by flow cytometry; format: functional; how it was run: as §4
HCT-8 [19] = test: Cell cycle arrest in human HCT8 cells in normoxic condition assessed as accumulation at S phase at 10 uM after 24 hrs by flow cytometry; format: functional; how it was run: as §4
HCT-8 [20] = test: Cell cycle arrest in human HCT8 cells in hypoxic condition assessed as accumulation at S phase at 10 uM after 48 hrs of drug washout by flow cytometry; format: functional; how it was run: as §3
HCT-8 [21] = test: Cell cycle arrest in human HCT8 cells in normoxic condition assessed as accumulation at G2/M phase at 10 uM after 24 hrs of drug washout by flow cytometry; format: functional; how it was run: as §4
HCT-8 [22] = test: Cell cycle arrest in human HCT8 cells in hypoxic condition assessed as accumulation at S phase at 10 uM after 24 hrs by flow cytometry; format: functional; how it was run: as §4
HCT-8 [23] = test: Cell cycle arrest in human HCT8 cells in normoxic condition assessed as accumulation at G0/G1 phase at 10 uM after 24 hrs of drug washout by flow cytometry; format: functional
HCT-8 [24] = test: Cell cycle arrest in human HCT8 cells in normoxic condition assessed as accumulation at G0/G1 phase at 10 uM after 24 hrs by flow cytometry; format: functional; how it was run: as §4
HCT-8 [25] = test: Cell cycle arrest in human HCT8 cells in hypoxic condition assessed as accumulation at G0/G1 phase at 10 uM after 24 hrs by flow cytometry; format: functional; how it was run: as §4

`CCOC(=O)c1cn[nH]c1/N=[N+](/[O-])c1cc([N+](=O)[O-])ccc1O` showed an IC50 (HCT-8 [1]) of 65.2 µM, an IC90 (HCT-8 [1]) of over 100 µM and an inhibition at 100 µM (HCT-8 [2]) of 60.4%. The inhibition at 10 µM (HCT-8 [3]) was 11.7%.

`CCOC(=O)c1cnn(-c2ccncc2[N+](=O)[O-])c1N` gave an IC50 (HCT-8 [1]) of 58.2 µM, an IC90 (HCT-8 [1]) of over 100 µM and an inhibition at 100 µM (HCT-8 [2]) of 69.7%. The inhibition at 10 µM (HCT-8 [3]) was 24.4%.

With `CN1CCN(c2ccc3nnc4c([N+](=O)[O-])cnn4c3c2[N+](=O)[O-])CC1` the Activity (HCT-8 [4]) was “Active”, the Activity (HCT-8 [5]) was 35.1% and the Activity (HCT-8 [6]) was “Active”. The Activity (HCT-8 [7]) was 42%, the Activity (HCT-8 [8]) was 31.1% and the Activity (HCT-8 [9]) was 15.6%. For the same compound, the Activity (HCT-8 [10]) was 35.1%, the Activity (HCT-8 [11]) was 59% and the Activity (HCT-8 [12]) was 21%. For the same compound, the Activity (HCT-8 [13]) was 42.8%, the IC50 (HCT-8 [1]) was 5.98 µM and the IC90 (HCT-8 [1]) was 18.5 µM. The Activity (HCT-8 [14]) was 51.2%, the Activity (HCT-8 [15]) was 10.6% and the Activity (HCT-8 [16]) was 23%. For the same compound, the Activity (HCT-8 [17]) was 35.1%, the Activity (HCT-8 [18]) was 22.2% and the inhibition at 100 µM (HCT-8 [2]) was 98.7%. The Activity (HCT-8 [19]) was 37.3%, the inhibition at 10 µM (HCT-8 [3]) was 73.8% and the Activity (HCT-8 [20]) was 45.9%. The Activity (HCT-8 [21]) was 13.4%, the Activity (HCT-8 [22]) was 40.5% and the Activity (HCT-8 [23]) was 48.6%. It also gave an Activity (HCT-8 [24]) of 40.5% and an Activity (HCT-8 [25]) of 43.8%.

With `NC(=O)c1cnn(-c2ccncc2[N+](=O)[O-])c1N` the inhibition at 100 µM (HCT-8 [2]) was 22.4% and the inhibition at 10 µM (HCT-8 [3]) was 9.72%.

For `[O-][n+]1nc2ccnn2c2cc(O)ccc21`, the inhibition at 100 µM (HCT-8 [2]) was 19.7% and the inhibition at 10 µM (HCT-8 [3]) was -4.21%.

In the case of `COc1ccc(-c2ccc3c(c2)n2nccc2n[n+]3[O-])cc1`, the inhibition at 100 µM (HCT-8 [2]) is reported as 21.6% and the inhibition at 10 µM (HCT-8 [3]) is reported as 11%.

`CN(C)CCOc1ccc2c(c1)n1nccc1n[n+]2[O-]` was tested, and the inhibition at 100 µM (HCT-8 [2]) was 42.3% and the inhibition at 10 µM (HCT-8 [3]) was -2.36%.

In the case of `CN1CCN(c2ccc3c(c2)n2ncc([N+](=O)[O-])c2n[n+]3[O-])CC1`, the Activity (HCT-8 [4]) is reported as “Active”, the Activity (HCT-8 [5]) is reported as 35.3% and the Activity (HCT-8 [6]) is reported as “Active”. The Activity (HCT-8 [7]) was 39%, the Activity (HCT-8 [8]) was 47% and the Activity (HCT-8 [9]) was 24.7%. For the same compound, the Activity (HCT-8 [10]) was 24.9%, the Activity (HCT-8 [11]) was 27% and the Activity (HCT-8 [12]) was 60%. The Activity (HCT-8 [13]) was 46.3%, the IC50 (HCT-8 [1]) was 62.5 µM and the IC90 (HCT-8 [1]) was over 100 µM. The Activity (HCT-8 [14]) was 36.8%, the Activity (HCT-8 [15]) was 20.2% and the Activity (HCT-8 [16]) was 12.6%. It also gave an Activity (HCT-8 [17]) of 39.8%, an Activity (HCT-8 [18]) of 22.8% and an inhibition at 100 µM (HCT-8 [2]) of 93.2%. The Activity (HCT-8 [19]) was 36.9%, the inhibition at 10 µM (HCT-8 [3]) was 25.1% and the Activity (HCT-8 [20]) was 40.4%. It also gave an Activity (HCT-8 [21]) of 13%, an Activity (HCT-8 [22]) of 40.7% and an Activity (HCT-8 [23]) of 48%. For the same compound, the Activity (HCT-8 [24]) was 40.3% and the Activity (HCT-8 [25]) was 34.6%.

Compound `CO[C@@]12[C@H](COC(N)=O)C3=C(C(=O)C(C)=C(N)C3=O)N1C[C@@H]1N[C@@H]12` [MITOMYCIN] has an Activity (HCT-8 [7]) of 71.2%, an Activity (HCT-8 [9]) of 14.6% and an Activity (HCT-8 [11]) of 44%. The Activity (HCT-8 [12]) was 99%, the Activity (HCT-8 [13]) was 42.8% and the IC50 (HCT-8 [1]) was 0.083 µM. For the same compound, the IC90 (HCT-8 [1]) was 5.7 µM, the Activity (HCT-8 [14]) was 43.2% and the Activity (HCT-8 [15]) was 14.1%. The Activity (HCT-8 [18]) was 22.8%, the Activity (HCT-8 [19]) was 36.9% and the Activity (HCT-8 [21]) was 19.2%. The Activity (HCT-8 [22]) was 49.1%, the Activity (HCT-8 [23]) was 28.2% and the Activity (HCT-8 [24]) was 40.3%. The Activity (HCT-8 [25]) was 36.3%.
